# This excerpt belongs to a sample that is enriched for hits.
# CHOP inh: CHOP inhibition in unfolded protein response; 220,000 compounds, 3.8% hits; CHO-K1 CHOP-promoter luciferase, tunicamycin-induced, 15-18 h; inhibition, % at 10 µM;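 active = compounds that reduced the stress-induced luciferase reporter signal by more than about 70% of percent inhibition, limit read from the data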;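 also: 0% = tunicamycin plus vehicle and 100% = wells without tunicamycin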
# UPR XBP1 act: adaptive UPR (XBP1) activation. activation, % at 20 µM. 330,000 compounds, 0.33% hits. CHO-XBP1 luciferase reporter, IRE1-XBP1 UPR activation, luminescence; percent of tunicamycin response, DMSO as zero;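 active = versus positive control, 20 µM dose yields 30% or more activation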;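 also: 100% = tunicamycin at 10 µg/mL and 0% = DMSO only wells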
#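 Material – CHO cell line with stable XBP1 luciferase reporter · Buffer or medium – F12 plus 10% FBS · Compound – single point, 20 µM final compound, 1% DMSO · Schedule – 16-18 h cell attachment at 37 °C, then 6 h compound exposure · Signal – Steady-Glo luminescence read · Benchmarks – high control tunicamycin 10 µg/mL final, low control DMSO vehicle only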
# Beta2AR agonist: human beta-2 adrenergic receptor agonism by FAP | response, % (concentration not given with the values) | P07550 | Am2.2-beta2AR cells, FAP receptor internalization, flow cytometry | 340,000 compounds, 0.43% hits;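 active = response above a set limit, near 3 SD of response in nonfluorescent compounds, cut at about 42% in these data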
# CHOP UPR activ: apoptotic UPR (CHOP) activation; activation, % at 10 µM; AID 449763; 330,000 compounds, 0.34% hits; CHO-CHOP luciferase reporter, luminescence; percent of tunicamycin response over DMSO baseline;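 active = at 10 µM dose, activation of 40% or more, normalized to positive control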;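 also: 100% = tunicamycin at 10 µg/mL and 0% = DMSO alone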
#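 Dosing – one dose, 10 µM in 0.5% DMSO · System – CHO-CHOP cells, stable luciferase reporter of PERK-eIF2a-CHOP signalling · Input – 500 cells/well · Control set – tunicamycin 10 µg/mL final as positive, DMSO-only wells as negative · Timing – 6 h compound treatment, 37 °C · Measure – % activation vs tunicamycin · Technique – luminescence read with Steady-Glo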
# p-CIP stab down: lowers stability of the mouse p/CIP coactivator protein. Q05BA5. F442A p/CIP-EGFP cells, EGFP fluorescence, 16 h. decrease of EGFP signal, % at 10 µM. 290,000 compounds, 0.01% hits;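 active = EGFP signal decrease of at least 30% at 10 µM or well 3 SD below plate mean, unless failing retest; inactive = the rest, including hits failing retest or dose response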
# Dynein transport: dynein cargo transport inhibition; 220,000 compounds, 0.47% hits; AID 1381; z-score, hits read low; 3617.4 mouse cells, GR-EGFP nuclear translocation imaging; test concentration mostly 20 µM; stimulated with dexamethasone, 1 µM; hits give low values;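 active = plate z-score of nuclear minus cytoplasmic receptor signal below a set negative limit, without overly bright fluorescence or cell loss, cut at about -3.5 in these data, passing the limit was not always enough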;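 also: z-score of nuclear minus cytoplasmic ring GR-EGFP intensity difference per well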
#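 medium = tetracycline-free induction medium containing charcoal-stripped FBS | probe or stimulus = dexamethasone, 1.0 µM final | timing = 48 h induction, then 1 h compound, then 30 min agonist, 37 °C | detection = automated 10x imaging of fixed Hoechst-stained cells | read-out basis = nuclear versus cytoplasmic GR-EGFP signal, averaged per well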
# CHOP confirm: confirmation of CHOP induction inhibitors | 2,100 compounds, 45% hits | inhibition, % at 10 µM | shares compounds with CHOP inh | CHO-CHOP promoter luciferase reporter, tunicamycin-induced, luminescence;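 active = mean of three repeat readings of reporter signal inhibition above a set limit, cut at about 70% in these data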;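 also: 0% = tunicamycin plus vehicle and 100% = wells lacking tunicamycin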
# The depositor's hits bear a star; nt = not tested or not shown.
SMILES,CHOP inh,UPR XBP1 act,Beta2AR agonist,CHOP UPR activ,p-CIP stab down,Dynein transport,CHOP confirm
CC(C)C[C@H](N)c1nnc(S(=O)(=O)Cc2ccc(F)cc2)o1,103*,-8,0,17,-24,-3.7*,47
Brc1ccc(-c2nn3c(-c4ccco4)nnc3s2)o1,8,2,13,-3,-1,0.13,nt
NC(=O)CC(NC(=O)Cc1cccc2ccccc12)c1ccc(NC2CCCCC2)c([N+](=O)[O-])c1 (stereo unspecified),105*,0,-5,1,-12,0.71,13
C=CCNC(=S)Nc1sc2c(c1C(=O)OCC)CCN(C(=O)OCC)C2,24,-3,2,0,-27,1.2,nt
CCNC(=S)N(Cc1ccc2c(c1)OCO2)C1CC(=O)N(c2ccc(OC)cc2)C1=O (stereo unspecified),55,-4,4,0,-8,-0.16,nt
O=C(c1cnc2n(c1=O)CCS2)N1CCN(c2ccc([N+](=O)[O-])cc2)CC1,-21,-1,-6,-1,-18,-1,nt
COc1ccc(-c2nc(CCNS(=O)(=O)c3ccc4c(c3)OCCO4)cs2)cc1,41,8,-1,2,-20,-0.16,nt
Cc1ccc(C)c(-n2nnnc2Sc2nnnn2-c2ccccc2)c1,nt,-3,3,6,nt,-3.2,24
CCCCCCCCCCCCC/C=C/[C@@H](O)[C@@H](N)CO,nt,2,25,9,nt,nt,nt
CCC(C)Sc1nc2c(c(=O)[nH]c(=O)n2C)n1Cc1ccc(Cl)cc1 (stereo unspecified),98*,6,16,-1,-10,-0.58,103*
CC(=O)Nc1c(C(=O)N2CCCCCC2)cnn1-c1ccccc1Cl,14,-2,1,3,11,-0.5,nt
Nc1c(S(=O)(=O)c2cccc(Cl)c2)c2nc3ccccc3nc2n1/N=C/c1ccc(O)c(O)c1,107*,12,nt,16,-6,2.5,103*
Cc1ccc(-n2c(N)c(C(=O)Nc3c(C)n(C)n(-c4ccccc4)c3=O)c3nc4ccccc4nc32)cc1,107*,-2,68*,0,-15,-0.05,55
CC(=O)N(NC(=O)c1ccccc1Cl)C1CC(=O)N(c2ccc(C)cc2)C1=O (stereo unspecified),-18,-1,-4,-2,0,-0.68,nt
Cc1nc2ccc(NC(=O)c3cc([N+](=O)[O-])cc([N+](=O)[O-])c3Cl)cc2s1,107*,nt,31,nt,-4,-3.6*,6
Cc1cc2cc(C(c3nnnn3Cc3ccccc3)N3CCc4ccccc43)c(=O)[nH]c2cc1C (stereo unspecified),19,-1,-7,0,-25,-0.16,nt
CCCn1nc(C(=O)NC2CCCCCC2)c2ccccc2c1=O,nt,-2,8,1,nt,nt,nt
C=CCn1c(COc2ccccc2)nnc1SC(C)C(=O)N/N=C/c1cc(Cl)ccc1O (stereo unspecified),97*,-3,0,-4,6,1.6,128*
COc1ccc(C(=O)Nc2nnc(-c3ccco3)s2)cc1,107*,-10,-13,-7,-6,0.56,73*
O=C(CNCc1ccc(F)cc1)Nc1ccc(S(=O)(=O)N2CCOCC2)cc1,nt,2,5,1,-12,nt,nt
CCOC(=O)c1ccc(NC(=O)CC2Sc3ncnn3C2=O)cc1 (stereo unspecified),21,-1,7,3,-9,-2.3,nt
O=[N+]([O-])c1cccc(-c2csc(N/N=C/c3cccc(O)c3)n2)c1,106*,0,17,4,15,0.74,6
COc1cccc(N2CCN(c3ncnc4c3[nH]c3ccccc34)CC2C)c1 (stereo unspecified),109*,-11,nt,-6,-6,-0.81,117*
CC(=O)C1=C(c2ccc(Br)cc2)C(=O)c2ccccc2C1=O,110*,nt,29,nt,-6,-3,108*
O=C(Nc1nnc(COc2ccc(F)cc2)s1)Nc1ccccc1F,99*,-1,0,1,-10,1.4,2
SMILES,CHOP inh,UPR XBP1 act,Beta2AR agonist,CHOP UPR activ,p-CIP stab down,Dynein transport,CHOP confirm
O=C(Nc1ccncc1)Nc1cccc(C(F)(F)F)c1,nt,-4,-3,0,3,nt,nt
O=C(Nc1cccc(F)c1)N(Cc1ccc(Cl)cc1)CC(O)C(F)(F)F (stereo unspecified),109*,-1,-4,0,-22,-0.4,104*
Cc1ccc(Nc2nc(N)nc(CN3CCN(c4ccccc4)CC3)n2)cc1Cl,103*,5,-2,0,-7,4.1,75*
COc1ccc(-c2nc(NC(=O)Cn3ccc(C(F)(F)F)n3)sc2C)cc1,103*,-9,9,-2,-4,-0.19,74*
C=C(C)COc1ccc(-c2n[nH]c(C)c2Oc2ccccc2OC)c(O)c1,107*,2,10,-1,-17,1.4,115*
O=C(Nc1ccc(-c2nc3ccccc3s2)cc1)C1=COCCO1,104*,-11,-9,-6,-2,-0.0091,92*
Cc1cc(-c2[nH]nc3c2C(c2ccc(Cl)cc2)C(C#N)=C(N)O3)c(C)s1 (stereo unspecified),103*,-3,13,-1,-3,-1.3,104*
Cc1cccc(N2C(=O)CC(Sc3nc(C)c4c(n3)CCCC4)C2=O)c1 (stereo unspecified),-2,-2,-34,0,-6,-0.15,nt
O=C(COc1ccc([N+](=O)[O-])cc1)Nc1ccc(C(=O)Nc2ccccc2C(=O)O)cc1,15,-2,3,-1,4,0.071,nt
COc1ccc(/C=C/C(=O)c2sc(-c3ccccc3)nc2C)cc1,17,-4,0,-1,-1,nt,nt
CCOc1ccccc1C(=O)N1CCN(c2cccc(Cl)c2)CC1,nt,12,18,2,-7,-0.74,nt
CC(C)CCSc1nc2c(c(=O)[nH]c(=O)n2C)n1CCCc1ccccc1,105*,4,-4,-1,-10,-0.82,106*
O=C(OCn1ncc(Cl)c(Cl)c1=O)c1ccc(C(F)(F)F)cc1,104*,-6,4,36,6,-3,116*
Cc1ccc2c(c1)c(C)c(C)n2CC(O)CN1CCCCC1C (stereo unspecified),39,-1,16,-1,-6,-1.3,nt
Cc1ccc2nc(NC(=O)CN(C)S(=O)(=O)c3ccc(Br)s3)sc2c1,102*,-1,4,1,-2,0.24,24
COC(=O)c1[nH]c2ccc(C)cc2c1NC(=O)Nc1ccc(OC)cc1,101*,-2,7,2,6,0.15,37
CCOC(=O)c1sc(NC(=O)c2cc3ccccc3o2)nc1C,-43,2,3,6,-3,0.98,nt
O=[N+]([O-])c1nn(-c2ccc3c(c2)OCCO3)n(O)c1=NC1CCCC1,44,1,-2,6,-4,-0.36,nt
CC(C)C(c1nnnn1C1CCCCC1)N1CCc2ccccc2C1 (stereo unspecified),-2,0,-4,-2,-1,-0.58,nt

# Screening data (PubChem)
